These results are taken from ChEMBL document CHEMBL1123571, “[(6,7-Dichlorobenzo[b]thien-5-yl)oxy]acetic acids and 1,1-dioxides. 1. A structurally novel class of diuretics with hypotensive activity” (1987).

Assay [1] concerns Rattus norvegicus. As to the kind of experiment: Hypotensive activity was determined in Spontaneously hypertensive rats (SHR) and initial blood pressure was determined at 50 mg/kg oral dose. The assay is classed as functional.
Assay [2] has as its system Rattus norvegicus. Kind of assay: Hypotensive activity was determined in Spontaneously hypertensive rats (SHR) and peak decrease in systolic blood pressure on third day,2h post administration of 50 mg/kg oral dose was determined. The assay is classed as functional, Artery. An outline of the steps:
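Okamoto-Aoki spontaneously hypertensive rats were dosed orally every day with compound suspended in distilled water with Tween 80. Systolic BP was taken by tail-cuff plethysmography on day 1 (predose, 2 h), day 3 (predose, 2 h) and day 5 (predose, 2 and 4 h). The value is the peak fall at day 3, 2 h postdose, ± SEM. Four rats were used in the screen and 4–8 per dose in dose-response.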

In assay [3] the test system is Mus musculus. As to the kind of experiment: Diuretic activity in saline loaded mice, activity is expressed as the sodium present in urine as mean milli equivalent/kg per 5 hr at 64 mg/kg oral dose. The assay is classed as functional. In short, it runs like this:
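Male CD-1 mice (18–24 g), 10 per treatment group, housed five per metabolic cage. Compound was given orally in 1% saline at 10 mL/kg, with a vehicle control group. Pooled urine was analysed for sodium by flame photometry. Values are mean mequiv/kg over 0–5 h.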

`CC(C)CC1=Cc2cc(OCC(=O)O)c(Cl)c(Cl)c2S1(=O)=O` came in with an Initial blood pressure in assay [1] of 176 mmHg. Besides, the “Change in BP” value in assay [2] was -14 mmHg. Also, the “mequiv of Na+/kg” value in assay [3] is listed as 3.24 0-5h.

For the compound `CC(O)C1=Cc2cc(OCC(=O)O)c(Cl)c(Cl)c2S1(=O)=O` (stereo not drawn), in assay [1], the Initial blood pressure came out at 176 mmHg. The “Change in BP” value in assay [2] was -9 mmHg. In addition, the “mequiv of Na+/kg” value in assay [3] is 0.43 0-5h.

As to `CC(O)c1cc2cc(OCC(=O)O)c(Cl)c(Cl)c2s1` (stereo not drawn), the Initial blood pressure in assay [1] is listed as 183 mmHg. Besides, the “Change in BP” value in assay [2] is given as -7 mmHg. Further, the “mequiv of Na+/kg” value in assay [3] is 2.86 0-5h.

For `O=C(O)COc1cc2cc(C3CCCCC3)sc2c(Cl)c1Cl`, the Initial blood pressure in assay [1] amounted to 178 mmHg. In addition, the “Change in BP” value in assay [2] is recorded as 2 mmHg. Moreover, the “mequiv of Na+/kg” value in assay [3] was 1.6 0-5h.

As to `CCCCC1=Cc2cc(OCC(=O)O)c(Cl)c(Cl)c2S1(=O)=O`, the Initial blood pressure in assay [1] came to 185 mmHg. For the same compound, the “Change in BP” value in assay [2] is -24 mmHg. In addition, the “mequiv of Na+/kg” value in assay [3] is on record as 2.42 0-5h.

In assay [1], `CC1=C(C)S(=O)(=O)c2c1cc(OCC(=O)O)c(Cl)c2Cl` returned an Initial blood pressure of 165 mmHg. Moreover, in assay [2], the “Change in BP” value was -17 mmHg. Moreover, the “mequiv of Na+/kg” value in assay [3] was 0.92 0-5h.

In assay [1], `O=C(O)COc1cc2cc(C3CCCC3)sc2c(Cl)c1Cl` gave an Initial blood pressure of 193 mmHg. Also, the “Change in BP” value in assay [2] was -31 mmHg. For the same compound, in assay [3], the “mequiv of Na+/kg” value is reported as 1.3 0-5h.

As for `Cc1sc2c(Cl)c(Cl)c(OCC(=O)O)cc2c1C`, the Initial blood pressure in assay [1] is reported as 192 mmHg. Also, the “Change in BP” value in assay [2] is reported as -37 mmHg. Moreover, the “mequiv of Na+/kg” value in assay [3] is reported as 0.13 0-5h.

Consider `O=C(O)COc1ccc(C(=O)c2cccs2)c(Cl)c1Cl` [TICRYNAFEN], for which, in assay [1], the Initial blood pressure was 200 mmHg. In assay [2], the “Change in BP” value was -14 mmHg. Also, the “mequiv of Na+/kg” value in assay [3] is recorded as 3.31 0-5h.

In assay [1], `O=C(O)COc1cc2c3c(sc2c(Cl)c1Cl)CCCC3` showed an Initial blood pressure of 177 mmHg. Further, in assay [2], the “Change in BP” value is listed as -12 mmHg. Besides, the “mequiv of Na+/kg” value in assay [3] is given as 0.45 0-5h.

With `CCC(=O)c1cc2cc(OCC(=O)O)c(Cl)c(Cl)c2s1`, the Initial blood pressure in assay [1] is 173 mmHg. For the same compound, the “Change in BP” value in assay [2] is -1 mmHg. In addition, in assay [3], the “mequiv of Na+/kg” value is given as 1.18 0-5h.

Take `O=C(O)COc1cc2c(c(Cl)c1Cl)S(=O)(=O)C1=C2CCCC1`: the Initial blood pressure in assay [1] was 179 mmHg. Also, in assay [2], the “Change in BP” value is -8 mmHg. The “mequiv of Na+/kg” value in assay [3] is 0 0-5h.

Compound `CC(C)Cc1cc2cc(OCC(=O)O)c(Cl)c(Cl)c2s1` yielded an Initial blood pressure in assay [1] of 176 mmHg. In addition, in assay [2], the “Change in BP” value is recorded as 4 mmHg. Also, the “mequiv of Na+/kg” value in assay [3] is reported as 1.29 0-5h.

As for `C=C(CC)C(=O)c1ccc(OCC(=O)O)c(Cl)c1Cl` [ETHACRYNIC ACID], the “mequiv of Na+/kg” value in assay [3] is on record as 4.14 0-5h.

In assay [1], `CCCc1cc2cc(OCC(=O)O)c(Cl)c(Cl)c2s1` displayed an Initial blood pressure of 181 mmHg. In addition, the “Change in BP” value in assay [2] was -1 mmHg. For the same compound, the “mequiv of Na+/kg” value in assay [3] was 1.74 0-5h.

For `Cc1csc2c(Cl)c(Cl)c(OCC(=O)O)cc12`, the Initial blood pressure in assay [1] came out at 203 mmHg. Besides, the “Change in BP” value in assay [2] was -12 mmHg. In addition, the “mequiv of Na+/kg” value in assay [3] is 0.8 0-5h.

Compound `CCC(O)c1cc2cc(OCC(=O)O)c(Cl)c(Cl)c2s1` (stereo not drawn) came in with an Initial blood pressure in assay [1] of 166 mmHg. Also, in assay [2], the “Change in BP” value is -22 mmHg. In assay [3], the “mequiv of Na+/kg” value was 3.89 0-5h.

As for `O=C(O)COc1cc2c(c(Cl)c1Cl)S(=O)(=O)C=C2`, the Initial blood pressure in assay [1] amounted to 201 mmHg. Besides, in assay [2], the “Change in BP” value is on record as -3 mmHg. Further, the “mequiv of Na+/kg” value in assay [3] is given as 0.33 0-5h.

Consider `O=C(O)COc1cc2cc(CO)sc2c(Cl)c1Cl`, for which the Initial blood pressure in assay [1] was found to be 199 mmHg. In addition, the “Change in BP” value in assay [2] was -5 mmHg. Further, in assay [3], the “mequiv of Na+/kg” value is listed as 1.23 0-5h.

In turn, `O=C(O)COc1cc2ccsc2c(Cl)c1Cl` came in with an Initial blood pressure in assay [1] of 201 mmHg. Besides, the “Change in BP” value in assay [2] was found to be 2 mmHg. In addition, the “mequiv of Na+/kg” value in assay [3] is recorded as 1 0-5h.
